Screening results: PubChem, Broad Institute
KDM4C inh: KDM4C (human) demethylase inhibition; Q9H3R0; GST-KDM4C 2-372, H3K9me3 peptide, LANCE TR-FRET; inhibition, % at 12.5 µM; 96,000 compounds, 0.15% hits; AID 720574;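 active = mean replicate inhibition above about 25%, with at least 55% of replicates also reaching it, limit read from the data, passing the limit was not always enough; inconclusive = only one of those two conditions met; inactive = neither condition met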
Target sequence (Q9H3R0 2-372 limits assumed): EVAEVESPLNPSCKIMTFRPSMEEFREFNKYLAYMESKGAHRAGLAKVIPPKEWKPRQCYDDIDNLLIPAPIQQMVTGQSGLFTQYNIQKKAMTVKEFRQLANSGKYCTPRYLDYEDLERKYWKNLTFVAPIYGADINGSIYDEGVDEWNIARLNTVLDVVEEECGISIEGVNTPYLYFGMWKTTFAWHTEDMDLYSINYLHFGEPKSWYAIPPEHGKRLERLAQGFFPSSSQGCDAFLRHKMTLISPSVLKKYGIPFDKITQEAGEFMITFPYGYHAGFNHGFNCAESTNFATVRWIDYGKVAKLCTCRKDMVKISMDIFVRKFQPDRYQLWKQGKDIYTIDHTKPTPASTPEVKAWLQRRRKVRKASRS
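System – N-terminal GST-fused human GASC-1 (KDM4C) fragment, residues 2-372 · Input – enzyme final amount 10 nM · Technique – LANCE TR-FRET, Eu antibody, ULight-streptavidin, EDTA, ex 340 nm, em 618/671 nm · Medium – HEPES buffer, pH 7.5, plus ascorbate · Incubation – enzyme reaction 30 min, then detection 60 min, both room temperature · Reagent – H3K9me3 peptide with Fe(II)/2OG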
Pf Dd2 inh: P. falciparum Dd2 growth inhibition | SYBR Green, 72 h; hits give low values | activity change, % at 10 µM | 94,000 compounds, 2.3% hits | AID 1159554; in the data active = activity change below about -80%; inconclusive = no clear call, values can overlap the other calls
T cruzi growth-1: blocks T. cruzi growth in NIH3T3 culture. T. cruzi beta-gal in NIH3T3, GalScreen luminescence, 90 h. inhibition, % at 8.34 µM. 77,000 compounds, 5.9% hits. AID 624255;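 active = mean inhibition above about 93%, with at least 55% of replicates each passing it, limit read from the data, passing the limit was not always enough; inconclusive = only one of those two conditions holds; inactive = neither condition holds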
IDH1 mut inh: inhibitors of human IDH1 R132H; O75874; inhibition, % at 10 µM; IDH1 R132H reductase, diaphorase/resazurin fluorescence, 60 min; 70,000 compounds, 0.18% hits; in the data active = inhibition above about 34%; inconclusive = no clear call, values can overlap the other calls; inactive = below about 11%
Target sequence (O75874 whole entry R132H): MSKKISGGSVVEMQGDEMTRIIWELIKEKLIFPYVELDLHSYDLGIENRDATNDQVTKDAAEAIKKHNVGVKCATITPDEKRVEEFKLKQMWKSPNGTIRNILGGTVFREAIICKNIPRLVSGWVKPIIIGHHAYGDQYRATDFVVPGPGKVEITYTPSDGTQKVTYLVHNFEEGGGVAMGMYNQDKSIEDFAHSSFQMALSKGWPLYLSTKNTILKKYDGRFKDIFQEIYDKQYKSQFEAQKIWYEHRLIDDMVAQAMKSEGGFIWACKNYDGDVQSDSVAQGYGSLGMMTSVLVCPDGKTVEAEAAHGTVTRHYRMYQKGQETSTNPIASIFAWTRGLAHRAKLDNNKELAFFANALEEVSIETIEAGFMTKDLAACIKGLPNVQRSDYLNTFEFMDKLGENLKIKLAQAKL
T cruzi growth-2: Trypanosoma cruzi proliferation inhibition; AID 651739; shares compounds with T cruzi growth-1; inhibition, % at 8.35 µM; T. cruzi beta-gal in NIH3T3, GalScreen luminescence, 90 h; 5,600 compounds, 72% hits;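 active = mean replicate inhibition above about 95% and at least 55% of replicates individually reaching it, limit read from the data; inconclusive = only one of the two criteria is met; inactive = neither criterion is met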
T cruzi growth-3: Trypanosoma cruzi proliferation inhibition; shares compounds with T cruzi growth-1; T. cruzi beta-gal in NIH3T3, GalScreen luminescence, 90 h; inhibition, % at 2.09 µM; 5,600 compounds, 21% hits; AID 651740;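 active = mean inhibition above about 95%, with at least 55% of replicates also reaching it, limit read from the data; inconclusive = meets just one of the two conditions; inactive = meets neither condition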
3T3 cytotox: cytotoxicity in mouse NIH/3T3 fibroblasts; shares compounds with T cruzi growth-1; NIH/3T3 viability, CellTiter-Glo ATP luminescence, 90 h; cytotoxicity (signal decrease), % at 8.35 µM; 5,600 compounds, 14% hits; AID 651742;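 active = mean signal decrease across replicates above about 35% based on untreated-well scatter, with enough replicates individually passing, limit read from the data; inconclusive = no rule stated though some were filed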
3T3 cytotox 2: NIH/3T3 (mouse) viability loss. shares compounds with T cruzi growth-1. NIH/3T3 viability, CellTiter-Glo ATP luminescence, 90 h. inhibition, % at 24.9 µM. 5,600 compounds, 56% hits;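 active = mean loss of cell viability signal at or above a set limit, and enough replicates individually reaching it; inconclusive = meets only the mean limit or only the replicate share; inactive = meets neither condition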
Each line names hits and unclear results; the compound was inactive in the other large screens (follow-up assays come after a bar, where shown). A selection: hits, their analogues and other compounds. The true share with any hit is near 5.8%.

COc1ccc(C)cc1NC(=O)CSc1nnnn1-c1ccccc1	none (no result: KDM4C inh, Pf Dd2 inh, T cruzi growth-1)
COc1ccc(NC(=O)C(C)Oc2cc(C)c(Cl)c(C)c2)c([N+](=O)[O-])c1 (configuration not stated)	none (no result: KDM4C inh, Pf Dd2 inh, T cruzi growth-1)
Cc1ccc(Nc2nc(N)nc(COc3cccc4cccnc34)n2)cc1	none (no result: KDM4C inh, Pf Dd2 inh, T cruzi growth-1)
Cc1ccc(S(=O)(=O)Nc2ccc3c(c2)C(=O)N([C@H](C)CO)C[C@@H](C)[C@@H](CN(C)Cc2ccc4c(c2)OCO4)OCCCC[C@@H](C)O3)cc1	T cruzi growth-1 inconclusive | T cruzi growth-2 105.4 | T cruzi growth-3 inactive | 3T3 cytotox inactive | 3T3 cytotox 2 102.0
C[C@@H]1CN([C@H](C)CO)C(=O)c2cc(NC(=O)Nc3cccc4ccccc34)ccc2O[C@@H](C)CCCCO[C@H]1CN(C)Cc1ccc(Cl)c(Cl)c1	none (no result: T cruzi growth-1)
C[C@@H]1CCCCO[C@@H](CN(C)C(=O)Nc2ccccc2)[C@H](C)CN([C@@H](C)CO)C(=O)c2cc(N(C)C)ccc2O1	T cruzi growth-1 107 | T cruzi growth-2 inactive | T cruzi growth-3 inactive | 3T3 cytotox inactive | 3T3 cytotox 2 inactive
C/C=C/c1ccc([C@H]2[C@@H](CO)N3CCCCN(S(=O)(=O)c4ccc(F)cc4)C[C@H]23)cc1	T cruzi growth-1 inconclusive (no result: IDH1 mut inh) | T cruzi growth-2 108.0 | T cruzi growth-3 inactive | 3T3 cytotox inactive | 3T3 cytotox 2 102.9
C[C@@H]1CCCCO[C@@H](CN(C)Cc2ccc(C(F)(F)F)cc2)[C@@H](C)CN([C@@H](C)CO)C(=O)c2cc(NC(=O)Nc3ccccc3)ccc2O1	none
C/C=C/c1ccc2c(c1)O[C@@H](CN(C)Cc1ccncc1)[C@H](C)CN([C@H](C)CO)S2(=O)=O	T cruzi growth-1 102, IDH1 mut inh 43 | T cruzi growth-2 99 | T cruzi growth-3 104 | 3T3 cytotox inconclusive | 3T3 cytotox 2 69
O=C(Nc1ccc(Cl)cc1)N1C[C@@H]2[C@H](c3ccccc31)[C@H](CO)N2CC1CCCCC1	T cruzi growth-1 118 (no result: IDH1 mut inh) | T cruzi growth-2 111 | T cruzi growth-3 inactive | 3T3 cytotox inactive | 3T3 cytotox 2 103
C[C@H]1CN([C@@H](C)CO)C(=O)c2cc(NC(=O)Nc3ccc(C(F)(F)F)cc3)ccc2O[C@H]1CN(C)CC1CCCCC1	none (no result: KDM4C inh)
CC(C)CC#Cc1ccc2c(c1)O[C@@H](CN(C)CC1CC1)[C@@H](C)CN([C@H](C)CO)S2(=O)=O	T cruzi growth-1 107 | T cruzi growth-2 105 | T cruzi growth-3 inactive | 3T3 cytotox 38 | 3T3 cytotox 2 103
COc1ccc(C#Cc2ccc3c(c2)O[C@@H](CN(C)S(=O)(=O)c2ccccc2F)[C@H](C)CN([C@H](C)CO)S3(=O)=O)cc1	none (no result: T cruzi growth-1)
C[C@@H]1CCCCO[C@@H](CN(C)C(=O)Nc2ccccc2)[C@H](C)CN([C@@H](C)CO)C(=O)c2cc(NC(=O)Nc3ccccc3)ccc2O1	T cruzi growth-1 inconclusive | T cruzi growth-2 inactive | T cruzi growth-3 inactive | 3T3 cytotox inactive | 3T3 cytotox 2 inactive
OC[C@@H]1[C@H](c2ccc(-c3ccccc3)cc2)[C@H]2CN(CCC(F)(F)F)CCCCN12	Pf Dd2 inh -80, T cruzi growth-1 104 (no result: IDH1 mut inh) | T cruzi growth-2 103 | T cruzi growth-3 inactive | 3T3 cytotox inactive | 3T3 cytotox 2 106
COCC(=O)Nc1ccc2c(c1)[C@H]1C[C@H](CC(=O)NCc3ccc(-c4ccccc4)cc3)O[C@H](CO)[C@H]1O2	T cruzi growth-1 111 | T cruzi growth-2 inactive | T cruzi growth-3 inactive | 3T3 cytotox inactive | 3T3 cytotox 2 inactive
CNC[C@@H]1OCCCC[C@@H](C)Oc2ccc(NC(=O)CCCN(C)C)cc2C(=O)N([C@H](C)CO)C[C@@H]1C	none (no result: IDH1 mut inh)
Cc1cccc(S(=O)(=O)N2CCCCN3[C@H](C2)[C@H](c2ccc(C#CC4CC4)cc2)[C@@H]3CO)c1	T cruzi growth-1 108.4 (no result: IDH1 mut inh) | T cruzi growth-2 108.9 | T cruzi growth-3 98.4 | 3T3 cytotox inactive | 3T3 cytotox 2 64.7
O=C(C[C@H]1CC[C@@H]2[C@H](COC[C@H](O)CN2C(=O)Nc2ccc(Cl)c(Cl)c2)O1)NCc1ccc(Cl)cc1	T cruzi growth-1 110.5 (no result: IDH1 mut inh) | T cruzi growth-2 108.5 | T cruzi growth-3 inactive | 3T3 cytotox inconclusive | 3T3 cytotox 2 89.3
COc1cccc(-c2ccc3c(c2)O[C@H](CN(C)C(=O)C2CCC2)[C@H](C)CN([C@H](C)CO)S3(=O)=O)c1	none
COc1ccc(NC(=O)Nc2ccc3c(c2)C(=O)N([C@@H](C)CO)C[C@@H](C)[C@H](CN(C)Cc2ccccc2)OCCCC[C@@H](C)O3)cc1	T cruzi growth-1 97.9 | T cruzi growth-2 110.5 | T cruzi growth-3 inactive | 3T3 cytotox inactive | 3T3 cytotox 2 inactive
CCN1[C@H](C(=O)OC)[C@@H](CO)[C@@H]2Cn3c(ccc(C4=CCCCC4)c3=O)[C@@H]21	T cruzi growth-1 103 (no result: IDH1 mut inh) | T cruzi growth-2 inactive | T cruzi growth-3 inactive | 3T3 cytotox inactive | 3T3 cytotox 2 inactive
COc1ccccc1-c1cnc2c(c1)C(=O)N([C@H](C)CO)C[C@@H](C)[C@@H](CN(C)Cc1cccc(F)c1)O2	none
C[C@H](CO)N1C[C@H](C)[C@H](CN(C)C(=O)Nc2ccc3c(c2)OCO3)OCCCC[C@H](C)Oc2ccc(NC(=O)Nc3ccc(F)cc3)cc2C1=O	T cruzi growth-1 104.3 (no result: IDH1 mut inh) | T cruzi growth-2 107.9 | T cruzi growth-3 inactive | 3T3 cytotox inactive | 3T3 cytotox 2 inactive
Cc1cc(C)nc(SC(C)C(=O)Nc2cccc3ccccc23)n1 (configuration not stated)	none (no result: KDM4C inh, Pf Dd2 inh, T cruzi growth-1)
COc1ccc(-c2noc(CN(C(=O)c3ccc(C)c([N+](=O)[O-])c3)C(C)C)n2)cc1	none (no result: KDM4C inh, Pf Dd2 inh, T cruzi growth-1)
CC(C)CC#Cc1ccc2c(c1)O[C@@H](CN(C)C(=O)C1CCCCC1)[C@H](C)CN([C@H](C)CO)S2(=O)=O	T cruzi growth-1 114.0 | T cruzi growth-2 100.2 | T cruzi growth-3 111.5 | 3T3 cytotox inactive | 3T3 cytotox 2 103.9
Cc1ccc(S(=O)(=O)Nc2ccc3c(c2)C(=O)N([C@H](C)CO)C[C@H](C)[C@H](CN(C)CC2CCCCC2)OCCCC[C@H](C)O3)cc1	T cruzi growth-1 inconclusive | T cruzi growth-2 100 | T cruzi growth-3 inactive | 3T3 cytotox inactive | 3T3 cytotox 2 102
COc1cc2c(cc1NC(=O)CCOc1ccccc1C)oc1ccccc12	none (no result: KDM4C inh, Pf Dd2 inh, T cruzi growth-1)
CCOc1cccc2c(C)nc(Nc3nc4c(c(=O)[nH]3)CCCC4)nc12	none (no result: KDM4C inh, Pf Dd2 inh, T cruzi growth-1)
COc1ccccc1C#Cc1ccc([C@H]2[C@H]3CN(S(C)(=O)=O)CCCCN3[C@H]2CO)cc1	none (no result: IDH1 mut inh)
COc1ccc(NC(=O)Nc2ccc3c(c2)C(=O)N([C@@H](C)CO)C[C@H](C)[C@H](CN(C)C(=O)NC2CCCCC2)OCCCC[C@H](C)O3)cc1	T cruzi growth-1 inconclusive (no result: IDH1 mut inh) | T cruzi growth-2 110 | T cruzi growth-3 inactive | 3T3 cytotox inactive | 3T3 cytotox 2 inactive
